ChEMBL document CHEMBL3393046, “Conformationally-locked N-glycosides: exploiting long-range non-glycone interactions in the design of pharmacological chaperones for Gaucher disease” (Eur J Med Chem, 2015)
Calls of active or inactive are those of the source. The rule behind the calls is not given here.

Assays:
[1] = target: Lysosomal alpha-glucosidase (Homo sapiens) (UniProt P10253); experiment: Inhibition of alpha-glucosidase (unknown origin) by spectrophotometry
[2] = species: Homo sapiens; experiment: Inhibition of alpha-galactosidase (unknown origin) by spectrophotometry
[3] = target: T1, Lysosomal acid glucosylceramidase (Homo sapiens, UniProt P04062); experiment: Inhibition of human beta-glucocerebrosidase at pH 7.0 by spectrophotometry
T1 sequence (P04062 whole entry): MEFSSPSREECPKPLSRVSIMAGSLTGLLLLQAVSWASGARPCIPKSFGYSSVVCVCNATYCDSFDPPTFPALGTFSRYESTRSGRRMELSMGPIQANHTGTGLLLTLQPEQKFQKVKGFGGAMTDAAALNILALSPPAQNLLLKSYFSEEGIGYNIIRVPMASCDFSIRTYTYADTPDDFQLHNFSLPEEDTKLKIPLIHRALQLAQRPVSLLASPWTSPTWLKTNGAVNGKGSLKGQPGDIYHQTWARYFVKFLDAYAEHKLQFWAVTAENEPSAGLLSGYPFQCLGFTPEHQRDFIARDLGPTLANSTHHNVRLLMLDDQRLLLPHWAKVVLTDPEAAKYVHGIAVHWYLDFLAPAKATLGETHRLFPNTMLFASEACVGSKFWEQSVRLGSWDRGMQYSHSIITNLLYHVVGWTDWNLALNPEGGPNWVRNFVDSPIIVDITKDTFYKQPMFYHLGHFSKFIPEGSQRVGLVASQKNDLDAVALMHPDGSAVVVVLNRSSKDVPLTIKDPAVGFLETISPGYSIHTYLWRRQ

[4] = test system: Prunus dulcis; experiment: Inhibition of almonds beta-glucosidase at 2 mM incubated for 10 to 30 mins using p-nitrophenyl beta-D-glycopyranoside substrate by spectrophotometry
Method in brief: (§1)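 Reaction started by adding enzyme to substrate, without or with various inhibitor concentrations, in phosphate or phosphate-citrate buffer (α/β-mannosidase, amyloglucosidase) at each enzyme's optimal pH. Incubation 10–30 min at 37 °C (55 °C for amyloglucosidase), timed for 10–20% conversion. Stopped with 1 M Na₂CO₃, or for trehalase by heating then GLC-Trinder. Absorbance 405 nm (trehalase 492 nm). Approximate Ki from fixed substrate near Km.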

[5] = test system: Saccharomyces bayanus; experiment: Inhibition of yeast alpha-glucosidase at 2 mM incubated for 10 to 30 mins using p-nitrophenyl alpha-D-glycopyranoside substrate by spectrophotometry; method in brief: as §1
[6] = target: T2, Alpha-mannosidase (Canavalia ensiformis) (UniProt C0HJB3); experiment: Inhibition of jack bean alpha-mannosidase at 2 mM incubated for 10 to 30 mins by spectrophotometry; method in brief: as §1
T2 sequence (whole entry): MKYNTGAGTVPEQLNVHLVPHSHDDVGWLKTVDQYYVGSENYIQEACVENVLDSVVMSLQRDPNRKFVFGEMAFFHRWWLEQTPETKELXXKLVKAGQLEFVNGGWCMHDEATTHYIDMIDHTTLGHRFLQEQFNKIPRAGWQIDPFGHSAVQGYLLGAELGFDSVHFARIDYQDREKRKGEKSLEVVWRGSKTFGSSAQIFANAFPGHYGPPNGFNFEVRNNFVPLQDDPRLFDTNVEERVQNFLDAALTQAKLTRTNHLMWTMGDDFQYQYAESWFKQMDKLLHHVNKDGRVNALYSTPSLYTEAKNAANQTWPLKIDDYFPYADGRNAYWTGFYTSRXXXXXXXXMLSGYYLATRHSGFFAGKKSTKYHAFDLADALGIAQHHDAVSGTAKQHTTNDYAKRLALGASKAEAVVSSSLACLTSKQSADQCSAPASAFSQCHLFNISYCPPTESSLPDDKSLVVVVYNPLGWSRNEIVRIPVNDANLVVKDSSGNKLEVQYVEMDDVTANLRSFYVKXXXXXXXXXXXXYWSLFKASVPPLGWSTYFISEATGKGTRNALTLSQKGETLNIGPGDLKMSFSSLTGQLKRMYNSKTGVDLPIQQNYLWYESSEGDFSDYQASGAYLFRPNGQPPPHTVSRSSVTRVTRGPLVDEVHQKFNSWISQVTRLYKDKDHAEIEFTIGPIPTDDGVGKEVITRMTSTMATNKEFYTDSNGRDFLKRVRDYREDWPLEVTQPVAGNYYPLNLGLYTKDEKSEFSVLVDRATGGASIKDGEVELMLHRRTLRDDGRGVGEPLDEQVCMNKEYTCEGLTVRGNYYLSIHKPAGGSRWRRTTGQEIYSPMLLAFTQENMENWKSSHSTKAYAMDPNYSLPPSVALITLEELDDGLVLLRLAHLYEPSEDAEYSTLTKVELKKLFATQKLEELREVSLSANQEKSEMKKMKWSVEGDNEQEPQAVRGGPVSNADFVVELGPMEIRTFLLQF

[7] = test system: Helix pomatia; experiment: Inhibition of Helix pomatia beta-mannosidase at 2 mM incubated for 10 to 30 mins using substrate by spectrophotometry; method in brief: as §1
[8] = target: T3, Uncharacterized protein (Sus scrofa) (UniProt I3LIR5); experiment: Inhibition of pig kidney trehalase at 2 mM incubated for 10 to 30 mins using alpha,alpha'-trehalose substrate by spectrophotometry; method in brief: as §1
T3 sequence (whole entry): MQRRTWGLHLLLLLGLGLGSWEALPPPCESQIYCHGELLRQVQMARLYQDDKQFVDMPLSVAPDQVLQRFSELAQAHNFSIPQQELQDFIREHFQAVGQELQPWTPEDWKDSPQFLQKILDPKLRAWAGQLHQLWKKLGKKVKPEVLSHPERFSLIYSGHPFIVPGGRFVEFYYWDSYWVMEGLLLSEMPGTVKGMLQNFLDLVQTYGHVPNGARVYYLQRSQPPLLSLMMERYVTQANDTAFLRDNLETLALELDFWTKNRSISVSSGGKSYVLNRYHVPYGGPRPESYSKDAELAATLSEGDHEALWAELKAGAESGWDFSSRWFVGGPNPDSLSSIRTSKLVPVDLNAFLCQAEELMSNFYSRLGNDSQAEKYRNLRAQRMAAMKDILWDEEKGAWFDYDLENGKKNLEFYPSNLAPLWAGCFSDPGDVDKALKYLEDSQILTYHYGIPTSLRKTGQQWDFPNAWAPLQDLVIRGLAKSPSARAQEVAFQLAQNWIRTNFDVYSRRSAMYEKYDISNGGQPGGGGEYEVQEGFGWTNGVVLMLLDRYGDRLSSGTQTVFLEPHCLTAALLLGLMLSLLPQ

[9] = test system: Aspergillus niger; experiment: Inhibition of Aspergillus niger amyloglucosidase at 2 mM incubated for 10 to 30 mins by spectrophotometry; method in brief: as §1
[10] = test system: Penicillium decumbens; experiment: Inhibition of Penicillium decumbens naringinase at 2 mM incubated for 10 to 30 mins using substrate by spectrophotometry; method in brief: as §1
[11] = target: Beta-galactosidase (Escherichia coli K-12) (UniProt P00722); experiment: Inhibition of Escherichia coli beta-galactosidase at 2 mM incubated for 10 to 30 mins using o-nitrophenyl beta-D-galactopyranoside substrate by spectrophotometry; method in brief: as §1
Chain of Beta-galactosidase (Escherichia coli K-12) (P00722 whole entry): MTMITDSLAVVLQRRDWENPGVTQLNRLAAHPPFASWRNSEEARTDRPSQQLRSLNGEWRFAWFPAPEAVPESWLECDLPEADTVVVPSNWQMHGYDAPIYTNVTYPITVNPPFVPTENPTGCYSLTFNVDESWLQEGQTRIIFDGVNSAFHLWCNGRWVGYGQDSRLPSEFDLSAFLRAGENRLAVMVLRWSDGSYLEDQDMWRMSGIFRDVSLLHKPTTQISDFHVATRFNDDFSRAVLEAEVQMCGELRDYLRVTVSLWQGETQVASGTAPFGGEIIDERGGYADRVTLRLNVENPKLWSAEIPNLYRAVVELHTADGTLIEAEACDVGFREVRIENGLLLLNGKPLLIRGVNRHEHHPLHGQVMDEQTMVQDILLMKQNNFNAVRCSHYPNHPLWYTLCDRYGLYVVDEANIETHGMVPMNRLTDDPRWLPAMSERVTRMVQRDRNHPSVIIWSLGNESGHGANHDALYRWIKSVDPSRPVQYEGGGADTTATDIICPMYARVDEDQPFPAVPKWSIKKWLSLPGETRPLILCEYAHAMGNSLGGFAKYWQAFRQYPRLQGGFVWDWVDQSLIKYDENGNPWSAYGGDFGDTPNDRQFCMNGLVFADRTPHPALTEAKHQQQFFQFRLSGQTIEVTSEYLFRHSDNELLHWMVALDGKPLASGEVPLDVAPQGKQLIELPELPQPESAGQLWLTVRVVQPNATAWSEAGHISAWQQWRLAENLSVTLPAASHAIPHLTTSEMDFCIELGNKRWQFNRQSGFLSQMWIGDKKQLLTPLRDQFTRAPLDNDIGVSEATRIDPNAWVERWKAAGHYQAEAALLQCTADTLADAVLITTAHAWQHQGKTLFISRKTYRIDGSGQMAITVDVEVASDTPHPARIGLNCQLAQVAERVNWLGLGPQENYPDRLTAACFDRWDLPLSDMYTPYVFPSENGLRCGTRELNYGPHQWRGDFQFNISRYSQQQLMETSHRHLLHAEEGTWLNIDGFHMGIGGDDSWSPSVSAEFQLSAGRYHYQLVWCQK

[12] = test system: Saccharomyces cerevisiae; experiment: Inhibition of yeast isomaltase at 2 mM incubated for 10 to 30 mins by spectrophotometry; method in brief: as §1
[13] = target: T1, Lysosomal acid glucosylceramidase; experiment: Inhibition of human beta-glucocerebrosidase at pH 5.0 by spectrophotometry

SMILES	inhibition [1]	inhibition [2]	IC50 ([3]; read-out: IC50) [µM]	inhibition [4]	inhibition [5]	inhibition [6]	inhibition [7]	inhibition [8]	inhibition [9]	inhibition [10]	inhibition [11]	inhibition [12]	IC50 ([13]; read-out: IC50) [µM]	IC50 [3]	IC50 [13]
OC[C@H]1O[C@@H]2N=C(SCCCCCCCCCCCCCCCCF)O[C@@H]2[C@@H](O)[C@@H]1O	inactive	inactive	3.9	inactive	inactive	inactive	inactive	inactive	inactive	inactive	inactive	inactive	27	–	–
COC(=O)CCCCCCCCCCCCCCCSC1=N[C@H]2O[C@H](CO)[C@@H](O)[C@H](O)[C@H]2O1	inactive	inactive	33	inactive	inactive	inactive	inactive	inactive	inactive	inactive	inactive	inactive	300	–	–
OCCCCCCCCCCCCCCCCSC1=N[C@H]2O[C@H](CO)[C@H](O)[C@H](O)[C@H]2O1	inactive	inactive	–	inactive	inactive	inactive	inactive	inactive	inactive	inactive	inactive	inactive	–	Not Active	Not Active
OC[C@H]1O[C@@H]2N=C(SCCCCCCCCCCCCCCCCSC3=N[C@H]4O[C@H](CO)[C@@H](O)[C@H](O)[C@H]4O3)O[C@@H]2[C@@H](O)[C@@H]1O	inactive	inactive	–	inactive	inactive	inactive	inactive	inactive	inactive	inactive	inactive	inactive	–	Not Active	Not Active
